Experimental data reported in ChEMBL document CHEMBL4651341, “The discovery of a novel series of compounds with single-dose efficacy against juvenile and adult Schistosoma species” (PLoS Negl Trop Dis, 2021).

Key:
Schistosoma mansoni [1] = assay: Concentration required to kill 50% of 42 day old worms 5 days after drug treatment.; type: functional, organism-based; conditions: Puerto Rican, 120 h
Summary of the method: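 Adult S. mansoni were perfused from CD1 mice 6 weeks post-infection and washed. They were cultured 3 pairs per well in 1 mL DMEM with 2 mM glutamine, penicillin/streptomycin and 10% FCS […] at 37 °C, 5% CO2. Viability of individual worms was scored on day 5 (120 h).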

Schistosoma mansoni [2] = assay: Concentration required to kill 50% of 21 day old worms 5 days after drug treatment.; type: functional, organism-based; conditions: Puerto Rican, 120 h
Summary of the method: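 Juvenile S. mansoni (Puerto Rican strain) were perfused from CD1 mice 3 weeks post-infection and washed. They were cultured 6–8 per well in 200 µL DMEM with 2 mM glutamine, penicillin/streptomycin and 10% FCS at 37 °C, 5% CO2. Viability of individual worms was scored on day 5 after dosing (120 h).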

[3] = Concentration required to kill 50% HepG2 cells as detected by MTT staining; type: toxicity, cell-based; conditions: homo sapiens, read-out: TC50 (the source's name)
[4] = Mean time to peak plasma concentration in Swiss albino male mice at […] per compound (administered orally in a mixture of 5 compounds to 3 mice) assessed by LCMS/MS.; type: ADME, organism-based; conditions: mouse, po
[5] = Mean plasma concentration at 4h in Swiss albino male mice at […] per compound (administered orally in a mixture of 5 compounds to 3 mice) assessed by LCMS/MS.; type: ADME, organism-based; conditions: mouse, po
[6] = Mean volume of distribution at steady state in Swiss albino male mice at 1 mg/kg per compound (administered iv in a mixture of 5 compounds to 3 mice) assessed by LCMS/MS.; type: ADME, organism-based; conditions: mouse, in vivo, read-out: Volume
Summary of the method: (§1)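 Male Swiss albino mice (~30 g), 3 per experiment, mostly dosed as mixtures of 5 compounds iv via the lateral tail vein. Vehicle: 10% DMSO/90% 50 mM Na2HPO4 with 0.5% Tween-80. Plasma stored at −20 °C and quantified by LC-MS after acetonitrile precipitation.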

[7] = Mean oral bioavailability in Swiss albino male mice at […] per compound (administered in a mixture of 5 compounds to 3 mice) assessed by LCMS/MS.; note: dose 2.5 mg/kg; type: ADME, organism-based; conditions: mouse, in vivo
[8] = Mean half-life in Swiss albino male mice at 1 mg/kg per compound (administered iv in a mixture of 5 compounds to 3 mice) assessed by LCMS/MS.; type: ADME, organism-based; conditions: mouse, in vivo; summary of the method: as §1
[9] = Mean observed clearance in Swiss albino male mice at 1 mg/kg per compound (administered iv in a mixture of 5 compounds to 3 mice) assessed by LCMS/MS.; type: ADME, organism-based; conditions: male, Swiss albino, mouse, in vivo, read-out: Clearance (converted)
Summary of the method: as §1, with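 “Tween-80. Blood sampled at 5, 15, 30 min and 1, 2, 4, 8, 24 h.” for “Tween-80.”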

[10] = Mean AUC inf in Swiss albino male mice at 1 mg/kg per compound (administered iv in a mixture of 5 compounds to 3 mice) assessed by LCMS/MS.; type: ADME, organism-based; conditions: male, Swiss albino, mouse, in vivo
Summary of the method: as §1, with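 “Tween-80. Blood sampled at 5, 15, 30 min and 1, 2, 4, 8, 24 h.” for “Tween-80.”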

[11] = Mean plasma concentration at 24h in Swiss albino male mice at […] per compound (administered orally in a mixture of 5 compounds to 3 mice) assessed by LCMS/MS.; type: ADME, organism-based; conditions: mouse, po
[12] = Partition coefficient of compound between n-octanol and PBS (pH7.4); type: physicochemical; conditions: octanol/water, pH 7.4
Summary of the method: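 Shake-flask method using octanol and PBS pH 7.4, each pre-saturated with the other. Compound was shaken 2 h at 850 rpm, 25 °C, then the phases were separated by centrifugation and both layers diluted and analysed by LC-MS/MS. LogD = log(octanol AUC × relative dilution / buffer AUC).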

[13] = male, Swiss albino, read-out: Bioavailability

Row | Compound | EC50 (Schistosoma mansoni [1]) [nM] | EC50 (Schistosoma mansoni [2]) [nM] | other results
1 | CC(C)c1nc2cnc(-c3cccc(Br)c3)cn2c1-c1ccc2[nH]ncc2c1F | 36 | 26.6 | –
2 | CS(=O)(=O)c1ccc(-c2cnc3ccc(-c4cccc(S(C)(=O)=O)c4)nn23)cc1 | – | 24900 | CC50 [3]: 11900 nM
3 | CC(C)c1nn2cnc(-c3ccc(F)c(C(F)(F)F)c3)cc2c1-c1ccc2[nH]ncc2c1F | – | – | Tmax [4]: 120 min; concentration at 4 h [5]: 332 ng/mL
4 | Fc1ccc(-c2cn3c(-c4ccc5[nH]ncc5c4F)c(C4CC4)nc3cn2)cc1C(F)(F)C(F)(F)F | 23.2 | 36.8 | –
5 | Fc1ccc(-c2cn3c(-c4ccc5[nH]ncc5c4F)c(C(F)(F)F)nc3cn2)cc1C1CCC1 | 45.8 | 59.1 | Vd [6]: 3.77 L/kg; bioavailability [7, 13]: 121%; half-life [8]: 132 min; clearance [9]: 35.7 mL/min/kg; AUC(0-inf) [10]: 230 ng·h/mL; concentration at 24 h [11]: 3.2 ng/mL; Tmax [4]: 79.8 min; concentration at 4 h [5]: 123 ng/mL; CC50 [3]: 6090 nM
6 | CC(C)c1nc2cnc(-c3ccc(F)c(C(F)(F)F)c3)cn2c1-c1ccc2[nH]cnc2c1F | 904 | 658 | –
7 | CC(C)Oc1cc(-c2cn3c(-c4ccc5[nH]ncc5c4F)c(C(F)(F)F)nc3cn2)ccc1F | – | – | bioavailability [7]: 152%; AUC(0-inf) [10]: 340 ng·h/mL; Tmax [4]: 40.2 min; Lipophilicity [12]: 5.47 =; concentration at 4 h [5]: 185 ng/mL; CC50 [3]: 9250 nM
8 | Cc1noc(C)c1-c1cn2c(-c3ccc(O)cc3)cnc2cn1 | – | > 25000 | Vd [6]: 0.493 L/kg; bioavailability [7, 13]: 0.01%; half-life [8]: 3.65 min; clearance [9]: 140 mL/min/kg; AUC(0-inf) [10]: 61.2 ng·h/mL; Tmax [4]: 0.6 min
9 | Cc1c(-c2c(C(F)(F)F)nc3cnc(-c4ccc(F)c(C(F)(F)F)c4)cn23)ccc2[nH]ncc12 | – | 760 | Vd [6]: 7.87 L/kg; bioavailability [7, 13]: 65.2%; half-life [8]: 1420 min; clearance [9]: 4.3 mL/min/kg; AUC(0-inf) [10]: 2000 ng·h/mL; concentration at 24 h [11]: 98.1 ng/mL; Tmax [4]: 40 min; concentration at 4 h [5]: 250 ng/mL
10 | Oc1cc(F)c(-c2c(CC(F)(F)F)nc3cnc(-c4ccc(F)c(C(F)(F)F)c4)cn23)c(F)c1 | 79.3 | 139 | –
11 | CC(C)Oc1cccc(-c2cn3c(-c4ccc(O)cc4)cnc3cn2)c1 | 4430 | 5310 | –
12 | Oc1ccc(-c2cnc3cnc(C4=COCCC4)cn23)cc1 | – | > 25000 | bioavailability [7, 13]: 0.01%; clearance [9]: 177 mL/min/kg; AUC(0-inf) [10]: 52.2 ng·h/mL; Tmax [4]: 0.6 min
13 | COc1c(O)cccc1-c1c(C(C)C)nc2cnc(-c3cccc(C(F)(F)F)c3)cn12 | 1760 | 1320 | –
14 | Cc1nc2cnc(-c3cccc(C(F)(F)F)c3)cn2c1-c1ccc(O)cc1 | < 615 | 1420 | –
15 | CC(C)c1nc2cnc(-c3ccc(F)c(C(F)(F)F)c3)cn2c1-c1c(F)ccc(O)c1F | 455 | 320 | –
16 | CC(C)c1cc(-c2cn3c(-c4c(F)cc(O)cc4F)c(C4CC4)nc3cn2)ccc1F | 4.48 | 5.19 | –

Row | Compound | EC50 (Schistosoma mansoni [1]) [nM] | EC50 (Schistosoma mansoni [2]) [nM] | other results
17 | CC(C)c1cc(-c2cn3c(-c4ccc5[nH]ncc5c4F)c(C(F)(F)F)nc3cn2)ccn1 | 37 | 91.7 | CC50 [3]: 9530 nM
18 | Cc1nc2cnc(-c3ccc(F)c(S(F)(F)(F)(F)F)c3)cn2c1-c1ccc2[nH]ncc2c1F | 26.2 | 77 | –
19 | CC(C)Oc1cccc(-c2cn3c(-c4ccc5[nH]ncc5c4F)c(C(F)(F)F)nc3cn2)c1 | 17.3 | 26.4 | CC50 [3]: 13200 nM
20 | C#CCOc1cc(-c2cn3c(-c4ccc5[nH]ncc5c4F)c(C(F)(F)F)nc3cn2)ccc1F | 10.4 | 21 | –
21 | CC(C)c1cccc(-c2ccc3nnc(-c4ccc(CO)cc4)n3c2)c1 | – | > 25000 | –
22 | CC(C)Oc1cccc(-c2cn3c(-c4ccc5cn[nH]c5c4)cnc3cn2)c1 | – | > 25000 | –
23 | COc1ncc(-c2cnc3cnc(-c4cccc(OC(C)C)c4)cn23)cn1 | – | > 25000 | –
24 | CC(C)Oc1cccc(-c2cn3c(-c4cccc(C#N)c4)cnc3cn2)c1 | – | > 25000 | –
25 | COc1ccc(-c2cnc3cnc(-c4cccc(OC(C)C)c4)cn23)cn1 | – | 24200 | –
26 | COCc1cccc(-c2nnc3ccc(-c4cccc(OC(C)C)c4)cn23)c1 | – | > 25000 | –
27 | CC(C)Oc1cccc(-c2cn3c(-c4cn[nH]c4)cnc3cn2)c1 | – | > 25000 | –
28 | NC(=O)c1cccc(-c2cn3c(-c4ccc(O)cc4)cnc3cn2)c1 | – | > 25000 | –
29 | CC(C)c1cccc(-c2ccc3nnc(-c4ccc(N)cc4)n3c2)c1 | – | > 25000 | –
30 | COc1cc(-c2c(C)nc3cnc(-c4cccc(C(F)(F)F)c4)cn23)ccc1O | < 640 | 1270 | –
31 | Cc1cnc2cnc(-c3cccc(OC(C)C)c3)cn12 | – | > 25000 | –
